Source: ChEMBL document CHEMBL1127652, “An enantiospecific synthesis of the human cytomegalovirus antiviral agent [(R)-3-((2-amino-1,6-dihydro-6-oxo-9H-purin-9-yl)methoxy)-4- hydroxybutyl]phosphonic acid” (J Med Chem, 1994)

Key:
[1] = In vitro toxicity against burst forming unit erythroid (BFU-E); conditions: human, burst forming unit erythroid (BFU-E) progenitor cells
[2] = In vitro toxicity against colony forming unit granulocyte macrophage (CFU-GM); format: cell-based; conditions: human
[3] = system: MRC5; experiment: In vitro antiviral activity against Human cytomegalovirus (HCMV)strain AD169 in MRC-5 lung fibroblasts using a DNA-hybridization assay; format: functional, cell-based
Summary of the method: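 HCMV strain AD169 grown in MRC-5 human lung fibroblasts; viral DNA read out by DNA hybridization. Each drug concentration tested in triplicate. IC50 derived by probit linear regression, and reported values span 7 to 12 independent experiments with standard errors.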

[4] = system: CCRF-CEM; experiment: The compound is evaluated for toxicity in CEM cells; format: cell-based; conditions: Homo sapiens
[5] = system: IM-9; experiment: The compound is evaluated for toxicity in IM-9 cells; format: cell-based; conditions: Homo sapiens
[6] = system: MOLT-4; experiment: The compound is evaluated for toxicity in MOLT-4 cells; format: cell-based; conditions: Homo sapiens

Row | SMILES | IC50 [1] [µM] | IC50 [2] [µM] | IC50 [3] [µM] | IC50 [4] [µM] | IC50 [5] [µM] | IC50 [6] [µM]
1 | Nc1nc2c(ncn2COC(CO)CO)c(=O)[nH]1 [GANCICLOVIR] | 29 | 19 | 1.7 | – | – | –
2 | Nc1nc(O)c2ncn(COC(CO)CCP(=O)(O)O)c2n1 (stereo not drawn) | 200 | 280 | 5.6 | – | – | –
3 | CCOP(=O)(O)CC[C@H](CO)OCn1cnc2c(O)nc(N)nc21 | – | – | 6.8 | – | – | –
4 | Nc1nc2c(ncn2CO[C@@H](CO)CCP(=O)(O)O)c(=O)[nH]1 | 126 | 96 | 1.7 | > 100 | > 100 | > 100
